Source: PubChem (Sanford-Burnham Center for Chemical Genomics)
Most compounds without a hit are left out; they make up all but 1.5% or so of the library.
EBI2 antag: blocks human EBI2 receptor beta-arrestin signaling; actives 0.81% (n = 360,000); EBI2 beta-arrestin recruitment, luminescence, 7a,25-OHC stimulated; P32249; inhibition, % at 5 µM; in the data active = inhibition above about 38%;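 note: enzyme fragment complementation signal reports receptor beta-arrestin coupling in cells; 0% = agonist plus DMSO wells and 100% = wells without agonist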
Target sequence (P32249 whole entry, looked up, the tested form may be a part): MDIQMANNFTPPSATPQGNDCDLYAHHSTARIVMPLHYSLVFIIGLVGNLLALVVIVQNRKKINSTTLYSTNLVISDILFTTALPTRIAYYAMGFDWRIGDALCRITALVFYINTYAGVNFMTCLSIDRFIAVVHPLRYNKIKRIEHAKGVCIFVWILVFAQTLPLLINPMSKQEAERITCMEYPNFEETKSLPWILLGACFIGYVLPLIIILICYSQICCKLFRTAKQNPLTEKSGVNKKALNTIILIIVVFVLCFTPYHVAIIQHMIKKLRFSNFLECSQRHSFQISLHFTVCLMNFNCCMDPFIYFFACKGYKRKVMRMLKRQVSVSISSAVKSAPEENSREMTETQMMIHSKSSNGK
APJ ag: activates the human apelin receptor APJ | activation, % at 20 µM | AID 2520 | P35414 | actives 0.11% (n = 330,000) | CHO-K1 APJ PathHunter beta-arrestin, luminescence; 0% DMSO wells, 100% apelin;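 active = activation more than six SD over the plate average, tested at 20 µM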;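 note: 0% = DMSO alone and 100% = apelin-13 at 10 nM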
Target sequence (P35414 whole entry, looked up): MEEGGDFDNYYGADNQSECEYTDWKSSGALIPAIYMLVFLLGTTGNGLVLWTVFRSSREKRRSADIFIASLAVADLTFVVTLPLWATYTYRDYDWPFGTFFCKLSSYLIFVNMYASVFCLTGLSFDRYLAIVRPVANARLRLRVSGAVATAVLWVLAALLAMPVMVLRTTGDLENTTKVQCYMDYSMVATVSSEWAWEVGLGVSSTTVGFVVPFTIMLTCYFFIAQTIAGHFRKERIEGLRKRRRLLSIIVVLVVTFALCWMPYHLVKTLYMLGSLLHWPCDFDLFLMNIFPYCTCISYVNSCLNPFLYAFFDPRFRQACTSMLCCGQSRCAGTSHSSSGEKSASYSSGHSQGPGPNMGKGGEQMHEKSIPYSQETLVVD
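assay system = CHO-K1 APJ beta-arrestin complementation cell line | input = cell density 1000 per well | dosing = compound 20 µM once, DMSO 1% | timing = compound 90 min 25 °C, reagent 1 h | measured by = luminescence from split beta-galactosidase complementation, Galacton Star/Emerald II substrate | read-out basis = APJ agonist activity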
CCR6 antagonist: CCR6 (human) receptor antagonism; P51684; CHO-K1 CCR6 PathHunter beta-arrestin, luminescence, CCL20-stimulated; inhibition, % at 20 µM; actives 0.49% (n = 340,000); AID 493098;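 active = compounds whose inhibition of the agonist-driven luminescence signal at 20 µM reaches about 50%, limit read from the data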;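 note: cells stimulated with CCL20 at 14 nM final; plate controls were DMSO with CCL20 for no effect and DMSO without agonist for full effect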
CXCR6 inh: CXCR6 (human) receptor inhibition | O00574 | CHO-K1 PathHunter CXCR6 beta-arrestin, luminescence | inhibition, % at 20 µM | actives 0.36% (n = 360,000); in the data active = inhibition above about 34%, passing the limit was not always enough;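 note: antagonist mode with CXCL16 agonist at 10 nM final; 0% = 10 nM CXCL16 with DMSO and 100% = unstimulated wells without agonist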
APJ antagonist: blocks the human apelin receptor APJ; AID 2521; CHO-K1 APJ beta-arrestin complementation, luminescence; inhibition, % at 20 µM; actives 0.32% (n = 330,000); P35414;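 active = inhibition above about 40% at 20 µM, limit read from the data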;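 note: cells challenged with 10 nM apelin-13 agonist together with compound; plate controls were apelin-13 plus DMSO wells for no effect and DMSO wells lacking apelin-13 for full effect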
APJ antag confirm: APJ receptor antagonism confirmation | shares compounds with APJ antagonist | APJ beta-arrestin recruitment, luminescence, antagonist mode | inhibition, % at 20 µM | actives 66% (n = 950); in the data active = inhibition above about 50%
Numbers without * were called inactive; . = not tested or not shown.

SMILES | EBI2 antag | APJ ag | CCR6 antagonist | CXCR6 inh | APJ antagonist | APJ antag confirm
Cn1nnc(NC(=S)NC(=O)c2cccc3ccccc23)n1 | -1.1 | -10.4 | 35.3 | 36.2 | 50.7* | 86.2*
Cc1ccc(Nc2cc(C)nn2-c2nc(C)cc(=O)[nH]2)cc1 | 90.0* | -16.3 | 82.4* | 64.2* | 86.6* | 108.3*
C#Cc1ccc(NC(=O)C2(C)CCN2C(=O)CC(c2ccccc2)c2ccccc2)cc1 (stereo not given) | 3.4 | . | . | 4.4 | . | .
COc1cccc(NC(=O)c2nc(S(C)(=O)=O)ncc2Cl)c1 | 1.6 | -3.7 | 44.5 | 36.7 | 36.2 | .
COc1cc2c(=O)n(Cc3ccccc3)c(=O)n(CC(=O)NCC3CCCO3)c2cc1OC (stereo not given) | 2.6 | -1.5 | 3.0 | -4.5 | 40.2* | 6.9
Cc1ccc(NC(=O)Nc2ccc3c(c2)OCO3)c(Br)c1 | -3.3 | 3.6 | 10.4 | -1.2 | 41.0* | 16.2
Cc1cc(NC(=O)c2c(F)cccc2Cl)n(-c2nc3ccccc3[nH]2)n1 | 14.2 | -1.1 | 60.8* | -13.8 | 55.3* | 26.5
CC(C)(C)NC(=O)C(c1ccc(C(F)(F)F)cc1)n1c(=O)c(-c2ccco2)nc2ccccc21 (stereo not given) | 13.9 | . | . | . | . | .
CCCCCNC(=O)C(c1ccnc2ccccc12)n1c(=O)c(-c2ccccc2)nc2ccccc21 (stereo not given) | 10.8 | . | . | . | . | .
Oc1c(N=Nc2ccccn2)ccc2ccccc12 | 36.1 | -12.2 | 50.4* | 31.8 | 67.7* | 113.2*
CCOCCOC(=O)C1=C(C)NC2=C(C(=O)CC(c3cccs3)C2)C1c1ccsc1 (stereo not given) | 31.3 | -6.7 | 47.0 | 25.4 | 44.9* | 56.8*
COc1cccc(OCC(=O)N2CCC3(CC2)CC(=O)c2ccccc2O3)c1 | 36.0 | -6.8 | 12.1 | 4.9 | 3.5 | .
O=C(Nc1cccc([N+](=O)[O-])c1)Nc1ccc2c(c1)OCCO2 | 4.9 | -3.8 | 20.2 | -1.6 | 42.2* | 5.8
O=C1N=c2ccccc2=C1c1sc(NS(=O)(=O)c2ccccc2)nc1O | 3.5 | -7.7 | 14.3 | 9.9 | 22.0 | .
Cn1nnc(NC(=S)NC(=O)c2ccc3ccccc3c2)n1 | 1.2 | . | . | 29.5 | . | .
Cc1ccc(N(C(=O)c2snc(C(N)=O)c2N)C(CC(C)C)C(=O)NC2CCCC2)cc1 (stereo not given) | 7.4 | -0.6 | -2.9 | 10.2 | -16.1 | .
Cc1ccc(C(=O)NCc2ccc3c(c2)OCO3)c(Cl)c1 | -6.9 | . | . | 1.8 | . | .
Cc1cccc(N=C2C(=O)Nc3c(Cl)cccc32)c1 | 16.5 | -15.9 | 65.2* | 30.2 | 62.7* | 136.4*
CCOc1ccc2nc(N=NC3=C(O)CC(C)(C)CC3=O)sc2c1 | 2.6 | -5.6 | 33.9 | 29.7 | 41.2* | 50.6*
C[C@@H]1CN([C@H](C)CO)C(=O)CCCn2nncc2CO[C@@H]1CN(C)S(=O)(=O)c1ccc(C#N)cc1 | 3.6 | . | . | 4.8 | . | .
Cc1ccc(C)c(NCC(=O)c2ccc(Cl)cc2)c1 | 28.3 | -13.7 | 60.1* | 22.3 | 72.9* | 87.9*
CCC/C=C/c1ccc(CN2C(C(C)C)C(=O)N(Cc3cn(Cc4ccco4)nn3)CCS2(=O)=O)cc1 (stereo not given) | 6.1 | . | . | 9.0 | . | .
CN1CCN(C2CN(CCc3ccccc3)S(=O)(=O)C2)CC1 (stereo not given) | -10.4 | . | . | -3.3 | . | .
Oc1ccc(N=Nc2c(O)ccc3ccccc23)cc1 | 23.1 | -10.6 | 53.9* | 38.8 | 49.6* | 71.3*
O=C1NC(=Nc2ccccc2Cl)S/C1=C\c1cc([N+](=O)[O-])ccc1O | 5.0 | -5.1 | 35.0 | 24.6 | 30.7 | .
SMILES | EBI2 antag | APJ ag | CCR6 antagonist | CXCR6 inh | APJ antagonist | APJ antag confirm
Cc1cc(C)c2ccc(N)nc2c1O | -31.2 | -8.6 | 61.9* | 49.2* | 50.5* | 59.1*
CCOC(=O)C1=C(c2ccccc2)N=c2s/c(=C\c3ccc(O)cc3)c(=O)n2C1c1cccs1 (stereo not given) | 2.3 | -8.0 | 53.1* | 17.6 | 42.4* | 101.5*
Cc1ccc(-c2c(C(=O)N/N=C/c3cccc(Cl)c3)nnn2-c2nonc2N)cc1 | 17.3 | -8.1 | 18.4 | 8.9 | 52.9* | 62.4*
O=c1c2cc([N+](=O)[O-])cc([N+](=O)[O-])c2[nH]n1-c1ccccc1 | 9.6 | -8.8 | 56.2* | 39.4 | 40.5* | 75.5*
Cc1ccc(OCc2nc3ccccc3n2C(C)C(=O)Nc2c(C)cccc2C)cc1 (stereo not given) | 13.1 | . | . | . | . | .
O=C(Nc1ccc(S(=O)(=O)N2CCCC2)cc1)C1CC(=O)N(c2ccccc2)C1 (stereo not given) | -3.9 | -0.1 | 14.8 | -4.3 | -33.8 | .
c1ccc(Cn2c(Cn3c(-c4cnccn4)nc4ccccc43)nc3ccccc32)cc1 | 6.5 | . | . | 5.6 | . | .
N=C1/C(=C/c2ccc(-c3cccc(C(=O)O)c3)o2)C(=O)N=C2SC=C(c3ccccc3)N12 | 1.0 | -9.2 | 56.6* | 20.6 | 40.1* | 53.0*
O=[N+]([O-])c1ccc(NN=Cc2cccc(O)c2)nc1 | 10.5 | . | 34.4 | 3.9 | . | .
Cc1ccc(-c2cc(-c3ccccc3)nc(NN)n2)cc1 | 11.1 | -15.5 | 64.5* | 29.0 | 77.9* | 140.0*
COc1ccc(C2SCC(=O)N2c2nc3ccccc3s2)cc1 (stereo not given) | 13.2 | -5.5 | 5.9 | -1.9 | 43.8* | 38.0
COc1ccc2nc(NC(=S)N(C)C)sc2c1 | -0.5 | -8.6 | 45.1 | 35.3 | 51.0* | 44.3
COc1cccc2sc(Nc3nnc(-c4cccs4)o3)nc12 | 16.2 | -6.0 | 29.5 | 13.0 | 41.6* | 3.4
OCC[C@@H]1C[C@H](O)[C@@H](O)[C@]2(OCc3cc(Cl)ccc32)O1 | 1.8 | . | . | -3.9 | . | .
Nc1[nH]c2cc([N+](=O)[O-])ccc2c1-c1ccccn1 | 19.7 | -6.6 | 49.1 | 33.9 | 47.3* | 99.5*
CC(C)N1CCc2c(sc(NC(=O)c3cc(-c4cccs4)nc4ccccc34)c2C(N)=O)C1 | 6.3 | -15.0 | 62.4* | 17.4 | 45.7* | 65.0*
O=C1C=C(c2ccc(Cl)nc2)C[C@@H](c2ccc3c(c2)OCO3)C1 | 7.9 | -2.5 | 5.8 | 2.2 | 4.3 | .
CN(C)c1ccc2nc3c(=O)[nH]c(=O)nc-3n(CC(O)C(O)C(O)CO)c2c1 (stereo not given) | 4.7 | -9.2 | 33.3 | 28.4 | 69.8* | 69.7*
COc1ccc(NC(=O)Nc2cccc3c2O[C@@H](CN(C)CC2CCCCC2)[C@@H](C)CN([C@H](C)CO)C3=O)cc1 | -15.3 | -4.2 | -0.9 | 0.9 | 61.9* | 62.3*
Cc1ccc(-c2nc(SC(C)C(=O)NC3CC3)n[nH]2)cc1 (stereo not given) | -5.4 | . | . | -2.7 | . | .
CC(C)C[C@H]1CNC(=O)C(=O)N1CC1CCN(CC2CCC(C(C)(C)C)CC2)CC1 (stereo not given in full) | -12.4 | . | -7.7 | -1.7 | . | .
COc1cc(/C=C2\SC(=S)N(NC(C)=O)C2=O)ccc1OC(=O)c1ccco1 | -22.6 | -7.2 | 46.6 | 26.9 | -12.8 | .
